# Target: 20S proteasome (Homo sapiens, UniProt P28072+P28074+Q99436)
# Assay: Proteasome-Glo luminescent assay in MCF-7 cells
# Type: cell-based
# Conditions: MCF7, read-out: % Inhibition of 20S Proteasome / 20 μg/mL
# How it was run: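 MCF-7 cells grown at 37°C, 5% CO2 in RPMI 1640 with 10% FBS, penicillin and streptomycin. Log-phase cells trypsinized, washed extensively, seeded at 7,500/well, incubated overnight. Test compound added in DMSO (final 0.2%), 2 h at 37°C. Luminescent read-out of proteasome chymotrypsin-like, trypsin-like or caspase-like activity. % inhibition versus solvent control. Bortezomib (5, 25 nM) was the positive control.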
row,inhibition at 20 µg/mL [%],Structure (SMILES)
1,1,"COC(=O)c1cccc(O)c1C(=O)c1c(O)cc(C)cc1O [compound 1, moniliphenone]"
2,58,"COC(=O)[C@]12Oc3c(c(O)cc4c3[C@@H]3C=C[C@]5(C4)C(=C(O)c4c(O)cc(C)cc4[C@@H]5OC(C)=O)C3=O)C(=O)[C@]1(O)C(=O)C=C[C@@H]2O [compound 2, acremoxanthone D]"

# — PMC3267898 (The Journal of antibiotics, 2011)
